Measurements reported in ChEMBL document CHEMBL1151735, “Further studies with the 2-amino-1,3-thiazol-4(5H)-one class of 11beta-hydroxysteroid dehydrogenase type 1 inhibitors: reducing pregnane X receptor activity and exploring activity in a monkey pharmacodynamic model” (J Med Chem, 2008).
The source made the active and inactive calls. The calls are words filed in the database; no cut-off is given here.

Legend:
[1] = biological target: T1, Nuclear receptor subfamily 1 group I member 2 (Homo sapiens, UniProt O75469); test: Transactivation of human PXR transfected in HEK cells at 20 uM by luciferase reporter gene assay relative to 12.5 uM rifampin; assay type: cell-based; details: hek293, 20 µM
T1 sequence (O75469 whole entry): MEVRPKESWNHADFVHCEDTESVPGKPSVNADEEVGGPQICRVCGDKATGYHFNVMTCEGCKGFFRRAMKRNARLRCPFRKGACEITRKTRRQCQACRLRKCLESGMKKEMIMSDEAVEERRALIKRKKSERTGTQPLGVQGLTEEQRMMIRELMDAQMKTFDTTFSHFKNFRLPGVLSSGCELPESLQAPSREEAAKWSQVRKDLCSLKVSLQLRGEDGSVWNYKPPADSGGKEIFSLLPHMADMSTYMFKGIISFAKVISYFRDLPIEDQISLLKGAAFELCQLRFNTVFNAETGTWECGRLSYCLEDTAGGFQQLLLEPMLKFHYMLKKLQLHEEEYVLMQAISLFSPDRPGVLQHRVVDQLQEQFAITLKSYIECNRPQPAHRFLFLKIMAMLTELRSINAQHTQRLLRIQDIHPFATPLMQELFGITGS
Summary of the method: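 HEK cells transfected with human PXR fused to a firefly luciferase reporter. Luciferase activity is expressed as percent of the 12.5 µM rifampin response. Run in triplicate; SEM reported.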

[2] = biological target: T2, 11-beta-hydroxysteroid dehydrogenase 1 (Homo sapiens, UniProt P28845); test: Inhibition of human 11beta-HSD1 expressed in CHO cells assessed as conversion of cortisone to cortisol by ELISA; assay type: cell-based
[3] = biological target: T2, 11-beta-hydroxysteroid dehydrogenase 1; test: Inhibition of human recombinant 11beta-HSD1 expressed in Escherichia coli using [3H]cortisone by scintillation proximity assay
[4] = biological target: T3, 11-beta-hydroxysteroid dehydrogenase type 2 (Homo sapiens, UniProt P80365); test: Inhibition of human 11beta-HSD2 expressed in CHO cells using [3H]cortisol by scintillation proximity assay; assay type: cell-based
T3 sequence (P80365 whole entry): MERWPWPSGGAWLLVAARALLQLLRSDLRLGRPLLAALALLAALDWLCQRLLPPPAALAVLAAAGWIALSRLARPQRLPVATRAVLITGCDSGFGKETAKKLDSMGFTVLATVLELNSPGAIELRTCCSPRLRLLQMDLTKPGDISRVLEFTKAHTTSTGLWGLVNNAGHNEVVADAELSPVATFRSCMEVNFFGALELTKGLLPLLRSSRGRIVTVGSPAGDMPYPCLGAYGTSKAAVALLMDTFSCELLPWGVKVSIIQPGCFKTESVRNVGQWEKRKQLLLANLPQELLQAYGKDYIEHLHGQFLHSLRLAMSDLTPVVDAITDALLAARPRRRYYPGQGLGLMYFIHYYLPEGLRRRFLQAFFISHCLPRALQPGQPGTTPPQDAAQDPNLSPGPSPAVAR
Summary of the method: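 Human 11β-HSD2 from CHO cells with [3H]cortisol 3 nM and NAD+ 300 µM, in 0.1 M sodium phosphate pH 7.6. 1 h at room temperature, then stopped with 18β-glycyrrhetinic acid. Anticortisol antibody and antimouse SPA beads added for 30 min; radiometric read-out.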

[5] = Volume of distribution at steady state in rat at 2 mg/kg, iv and 5 mg/kg, po; assay type: ADME, organism-based; details: in vivo, read-out: Vdss
Hepatocyte [6] = test: Induction of CYP3A4 in cryopreserved human hepatocytes from female NPV donars with history of tobacco and substance usage assessed as mRNA expression at 20 uM relative to 20 uM rifampin; assay type: functional
[7] = AUC (0 to infinity) in dog at 5 mg/kg, po; assay type: ADME, organism-based, Canis lupus familiaris; parameters: time infinity, dose 5 mg/kg, route oral; details: plasma
[8] = Oral bioavailability in monkey at 10 mg/kg; assay type: ADME, organism-based, Macaca mulatta; details: rhesus monkey, in vivo
[9] = Fraction unbound in cynomolgus monkey plasma protein; assay type: ADME, cell-free, Macaca fascicularis
[10] = Half life in mouse at 2 mg/kg, iv; assay type: ADME, organism-based; parameters: dose 2 mg/kg, route intravenous; details: in vivo
[11] = biological target: T4, 11-beta-hydroxysteroid dehydrogenase 1 (Mus musculus, UniProt P50172); test: Inhibition of mouse 11beta-HSD1 expressed in CHO cells assessed as conversion of cortisone to cortisol by ELISA; assay type: cell-based
Summary of the method: (§1)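 CHO cells stably overexpressing the species 11β-HSD1, 30000 per well, seeded 1 day before. Rinsed in HEPES glucose buffer pH 7.4 with 0.1% DMSO. Compound 0.1 nM–10 µM final, 60 min at 37 °C. Cortisone then added (100 nM final) at 37 °C: mouse 45 min, dog 1.5 h, rat and monkey 2 h. Cortisol measured by ELISA.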

[12] = Oral bioavailability in mouse at 10 mg/kg; assay type: ADME, organism-based; details: in vivo
[13] = AUC (0 to infinity) in mouse at 10 mg/kg, po; assay type: ADME, organism-based; parameters: dose 10 mg/kg, route oral, time infinity; details: plasma
[14] = Clearance in rat at 2 mg/kg, iv and 5 mg/kg, po; assay type: ADME, organism-based; details: in vivo
[15] = AUC (0 to infinity) in rat at 5 mg/kg, po; assay type: ADME, organism-based; parameters: time infinity, dose 5 mg/kg, route oral; details: plasma
Cynomolgus monkey [16] = test: Inhibition of 11beta-HSD1 in mesenteric fat of cynomolgus monkey assessed as conversion of [3H]cortisone to [3H]cortisol at 30 mg/kg, po after 2 hrs; assay type: functional, organism-based; parameters: dose 30 mg/kg; details: Macaca fascicularis
Summary of the method: (§2)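 Male cynomolgus monkeys, at least four per group, given a single nasal-gastric dose in 1% Tween 80/47.5% Ora-Plus/51.5% water. Plasma and mesenteric fat taken 2 h post-dose and snap-frozen. About 50 mg fat pieces, in triplicate, incubated 1 h at 37 °C in KRP buffer pH 7.4 containing 3H-cortisone. 3H-cortisol in the medium quantified by SPA with anti-cortisol antibody beads.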

[17] = Half life in dog at 2 mg/kg, iv; assay type: ADME, organism-based, Canis lupus familiaris; parameters: dose 2 mg/kg, route intravenous; details: in vivo
Summary of the method: (§3)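 Dog PK: intravenous 2 mg kg^-1 in 10% dimethylacetamide, 23% water, 67% PEG 400; oral 5 mg kg^-1 in 1% Tween 80, 47.5% OraPlus, 51.5% water.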

[18] = Oral bioavailability in rat at 5 mg/kg; assay type: ADME, organism-based; details: in vivo
[19] = Half life in rat at 2 mg/kg, iv; assay type: ADME, organism-based; parameters: dose 2 mg/kg, route intravenous; details: in vivo
[20] = Volume of distribution at steady state in monkey at 2 mg/kg, iv and 10 mg/kg, po; assay type: ADME, organism-based, Macaca mulatta; details: rhesus monkey, in vivo, read-out: Vdss
[21] = biological target: T5, 11-beta-hydroxysteroid dehydrogenase 1 (Rattus norvegicus, UniProt P16232); test: Inhibition of rat 11beta-HSD1 expressed in CHO cells assessed as conversion of cortisone to cortisol by ELISA; assay type: cell-based; summary of the method: as §1
Hepatocyte [22] = test: Induction of CYP3A4 in cryopreserved human hepatocytes from male DJV donars with no adverse medical history or substance or alcohol abuse assessed as mRNA expression at 20 uM relative to 20 uM rifampin; assay type: functional
Cytochrome P450 3A4 [23] = biological target: T6, Cytochrome P450 3A4 (Homo sapiens, UniProt P08684); test: Induction of CYP3A4 activity in cryopreserved human hepatocytes from male DJV donars with no adverse medical history or substance or alcohol abuse at 20 uM relative to 20 uM rifampin
[24] = Volume of distribution at steady state in dog at 2 mg/kg, iv and 5 mg/kg, po; assay type: ADME, organism-based, Canis lupus familiaris; details: in vivo, read-out: Vdss; summary of the method: as §3
Cynomolgus monkey [25] = test: Plasma concentration in cynomolgus monkey at 30 mg/kg, po; assay type: ADME, organism-based, Macaca fascicularis; parameters: dose 30 mg/kg, route oral; details: in vivo
Summary of the method: (§4)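 Male cynomolgus monkeys, at least four per group, given a single nasal-gastric dose in 1% Tween 80, 47.5% Ora-Plus, 51.5% water. Plasma collected 2 h post-dose and snap-frozen.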

[26] = Inhibition of monkey 11beta-HSD1 expressed in CHO cells assessed as conversion of cortisone to cortisol by ELISA; assay type: cell-based, Macaca mulatta; summary of the method: as §1
[27] = biological target: T5, 11-beta-hydroxysteroid dehydrogenase 1; test: Inhibition of rat recombinant 11beta-HSD1 expressed in Escherichia coli using [3H]cortisone by scintillation proximity assay
Cytochrome P450 3A4 [28] = biological target: T6, Cytochrome P450 3A4; test: Induction of CYP3A4 activity in cryopreserved human hepatocytes from female NPV donars with history of tobacco and substance usage at 20 uM relative to 20 uM rifampin
Cynomolgus monkey [29] = test: Plasma concentration in cynomolgus monkey at 3 mg/kg, po; assay type: ADME, organism-based, Macaca fascicularis; parameters: dose 3 mg/kg, route oral; details: in vivo; summary of the method: as §4
[30] = Inhibition of monkey recombinant 11beta-HSD1 expressed in Escherichia coli using [3H]cortisone by scintillation proximity assay; parameters: species or system Macaca mulatta
[31] = biological target: T7, 11-beta-hydroxysteroid dehydrogenase type 1 (Canis lupus familiaris, UniProt Q5XX84); test: Inhibition of dog recombinant 11beta-HSD1 expressed in Escherichia coli using [3H]cortisone by scintillation proximity assay
Summary of the method: (§5)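 Purified enzyme expressed in E. coli, dog at 20 nM final and mouse at 5 nM. [3H]cortisone 100 nM, NADPH 200 µM, in 50 mM Tris-HCl, 1 mM EDTA, pH 7.2. 1 h at room temperature, then stopped with 18β-glycyrrhetinic acid. Anticortisol antibody and antimouse SPA beads added for 30 min; read by scintillation counting. Ki derived.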

[32] = Oral bioavailability in dog at 5 mg/kg; assay type: ADME, organism-based, Canis lupus familiaris; details: in vivo
[33] = Clearance in monkey at 2 mg/kg, iv and 10 mg/kg, po; assay type: ADME, organism-based, Macaca mulatta; details: rhesus monkey, in vivo
[34] = biological target: T7, 11-beta-hydroxysteroid dehydrogenase type 1; test: Inhibition of dog 11beta-HSD1 expressed in CHO cells assessed as conversion of cortisone to cortisol by ELISA; assay type: cell-based; summary of the method: as §1
[35] = Half life in monkey at 2 mg/kg, iv; assay type: ADME, organism-based, Macaca mulatta; parameters: dose 2 mg/kg, route intravenous; details: rhesus monkey, in vivo
[36] = Clearance in dog at 2 mg/kg, iv and 5 mg/kg, po; assay type: ADME, organism-based, Canis lupus familiaris; details: in vivo; summary of the method: as §3
[37] = Volume of distribution at steady state in mouse at 2 mg/kg, iv and 10 mg/kg, po; assay type: ADME, organism-based; details: in vivo, read-out: Vdss
Cynomolgus monkey [38] = test: Inhibition of 11beta-HSD1 in mesenteric fat of cynomolgus monkey assessed as conversion of [3H]cortisone to [3H]cortisol at 3 mg/kg, po after 2 hrs; assay type: functional, organism-based; parameters: dose 3 mg/kg; details: Macaca fascicularis; summary of the method: as §2
[39] = biological target: T4, 11-beta-hydroxysteroid dehydrogenase 1; test: Inhibition of mouse recombinant 11beta-HSD1 expressed in Escherichia coli using [3H]cortisone by scintillation proximity assay; summary of the method: as §5
[40] = Clearance in mouse at 2 mg/kg, iv and 10 mg/kg, po; assay type: ADME, organism-based; details: in vivo
[41] = AUC (0 to infinity) in monkey at 10 mg/kg, po; assay type: ADME, organism-based, Macaca mulatta; parameters: time infinity, dose 10 mg/kg, route oral; details: rhesus monkey, plasma

T2 sequence (P28845 whole entry): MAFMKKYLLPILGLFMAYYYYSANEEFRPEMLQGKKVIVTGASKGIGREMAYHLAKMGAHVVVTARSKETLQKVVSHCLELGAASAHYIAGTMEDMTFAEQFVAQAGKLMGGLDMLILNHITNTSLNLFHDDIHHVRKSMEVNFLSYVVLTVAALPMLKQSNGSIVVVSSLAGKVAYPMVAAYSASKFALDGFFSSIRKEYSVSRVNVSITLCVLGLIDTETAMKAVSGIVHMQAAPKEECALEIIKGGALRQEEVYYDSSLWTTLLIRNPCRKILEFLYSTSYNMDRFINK
T7 sequence (Q5XX84 whole entry): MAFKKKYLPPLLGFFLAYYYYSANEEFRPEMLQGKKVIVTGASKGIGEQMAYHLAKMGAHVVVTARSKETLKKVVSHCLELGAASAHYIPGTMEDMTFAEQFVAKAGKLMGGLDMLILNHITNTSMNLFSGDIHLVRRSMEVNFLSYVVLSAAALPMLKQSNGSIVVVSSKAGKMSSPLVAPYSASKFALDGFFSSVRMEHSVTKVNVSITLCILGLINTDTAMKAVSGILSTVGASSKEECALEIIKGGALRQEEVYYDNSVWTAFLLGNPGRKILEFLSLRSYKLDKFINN
T5 sequence (P16232 whole entry): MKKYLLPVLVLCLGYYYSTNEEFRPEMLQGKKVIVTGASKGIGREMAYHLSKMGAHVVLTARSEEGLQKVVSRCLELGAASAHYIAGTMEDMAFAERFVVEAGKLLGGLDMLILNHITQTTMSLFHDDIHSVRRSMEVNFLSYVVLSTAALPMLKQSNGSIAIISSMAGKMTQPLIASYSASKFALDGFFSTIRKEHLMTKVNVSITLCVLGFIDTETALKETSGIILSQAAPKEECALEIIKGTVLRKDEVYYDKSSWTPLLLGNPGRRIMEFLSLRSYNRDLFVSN
T6 sequence (P08684 whole entry): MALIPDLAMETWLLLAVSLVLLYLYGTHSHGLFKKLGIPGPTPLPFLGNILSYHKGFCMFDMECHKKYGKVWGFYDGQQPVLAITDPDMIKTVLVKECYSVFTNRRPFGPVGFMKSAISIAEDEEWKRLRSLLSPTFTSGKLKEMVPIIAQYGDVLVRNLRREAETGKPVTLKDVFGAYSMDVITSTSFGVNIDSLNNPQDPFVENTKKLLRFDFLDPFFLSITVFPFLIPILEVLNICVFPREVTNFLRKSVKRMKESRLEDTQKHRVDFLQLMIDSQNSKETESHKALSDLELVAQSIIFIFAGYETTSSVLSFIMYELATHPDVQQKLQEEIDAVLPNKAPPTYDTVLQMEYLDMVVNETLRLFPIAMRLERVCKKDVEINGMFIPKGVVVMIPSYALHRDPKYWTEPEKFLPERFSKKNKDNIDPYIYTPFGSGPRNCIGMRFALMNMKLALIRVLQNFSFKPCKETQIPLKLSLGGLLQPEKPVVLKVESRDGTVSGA
T4 sequence (P50172 whole entry): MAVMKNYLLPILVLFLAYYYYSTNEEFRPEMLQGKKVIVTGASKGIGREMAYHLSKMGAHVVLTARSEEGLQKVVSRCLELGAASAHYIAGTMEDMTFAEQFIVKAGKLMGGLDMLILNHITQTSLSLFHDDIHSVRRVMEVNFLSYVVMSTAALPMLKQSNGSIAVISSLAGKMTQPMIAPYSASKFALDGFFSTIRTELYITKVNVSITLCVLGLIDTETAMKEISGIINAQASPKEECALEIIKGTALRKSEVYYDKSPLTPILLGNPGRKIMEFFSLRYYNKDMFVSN

`C[C@H](NC1=NC(=O)C(C)(C(C)(C)O)S1)c1ccccc1` (some centres undefined) gave an Activity [1] of 68%.

Work on `C[C@H](NC1=NC(=O)C(C)(C(C)(C)O)S1)c1ccccc1C(F)(F)F` (some centres undefined) yielded an IC50 [2] of 43 nM, a Ki [3] of 25 nM and an Activity [1] of 43%. For the same compound, the IC50 [4] was > 10000 nM.

`C[C@H](NC1=NC(=O)[C@](C)(C(C)(C)O)S1)c1ccc(F)cc1` showed a Vd [5] of 2.5 L/kg, an Activity (Hepatocyte [6]) of 13% and an AUC(0-inf) [7] of 54000 ng·h/mL. It also gave a bioavailability [8] of 65%, an IC50 [2] of 34 nM and a fraction unbound [9] of 0.108. It also gave a half-life [10] of 3.3 h, an IC50 [11] of 140 nM and a bioavailability [12] of 100%. It also gave an AUC(0-inf) [13] of 6500 ng·h/mL, a clearance [14] of 5.17 mL/min/kg and a Ki [3] of 35 nM. The AUC(0-inf) [15] was 9200 ng·h/mL, the Activity (Cynomolgus monkey [16]) was “Active” and the half-life [17] was 7.3 h. It also gave a bioavailability [18] of 56%, a half-life [19] of 5.6 h and a Vd [20] of 1.9 L/kg. The IC50 [21] was 340 nM, the Activity (Hepatocyte [22]) was 45% and the Activity (Cytochrome P450 3A4 [23]) was 17%. The Vd [24] was 0.88 L/kg, the concentration (Cynomolgus monkey [25]) was 26 µM and the IC50 [26] was 42 nM. The Ki [27] was 300 nM, the Activity (Cytochrome P450 3A4 [28]) was 10% and the concentration (Cynomolgus monkey [29]) was 4.9 µM. The Ki [30] was 48 nM, the Ki [31] was 12 nM and the bioavailability [32] was 91%. For the same compound, the clearance [33] was 20 mL/min/kg, the IC50 [34] was 45 nM and the Activity [1] was 6%. The half-life [35] was 2.2 h, the clearance [36] was 1.42 mL/min/kg and the Vd [37] was 1.4 L/kg. The Activity (Cynomolgus monkey [38]) was “Active”, the Ki [39] was 100 nM and the clearance [40] was 26.7 mL/min/kg. The AUC(0-inf) [41] was 5700 ng·h/mL.

For `C[C@H](NC1=NC(=O)C(C)(C(C)(C)O)S1)c1ccccc1F` (some centres undefined), the IC50 [2] was 70 nM, the Ki [3] was 34 nM and the Activity [1] was 19%. The IC50 [4] was > 10000 nM.
